Reference: ChEMBL document CHEMBL1126976, “Hybrids of antibiotics inhibiting protein synthesis. Synthesis and biological activity” (1993)
In brackets after ≈: the same amount, converted by molar mass.

Legend:
[1] = test system: Klebsiella pneumoniae; test: The compound was tested for minimum inhibitory concentration required for inhibition of microbial growth in Klebsiella pneumoniae at the Upjohn culture; type: functional
In short: (§1)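 Agar dilution in brain heart infusion agar with serial 2-fold compound dilutions. Organisms grown overnight on BHIA at 35 °C aerobically and suspended in TSB to 0.5 McFarland. The suspension is diluted 1:20 and spotted as 1-μL drops (~10^4 CFU). Plates incubated 18 h at 35 °C. MIC is the lowest concentration preventing visible growth.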

[2] = test system: Staphylococcus aureus; test: The compound was tested for minimum inhibitory concentration required for inhibition of microbial growth in staphylococcus aureus at the Upjohn culture 6685; type: functional; in short: as §1
[3] = test system: Staphylococcus aureus; test: The compound was tested for minimum inhibitory concentration required for inhibition of microbial growth in staphylococcus aureus at the Upjohn culture 76; type: functional; in short: as §1
[4] = test system: Saccharomyces cerevisiae; test: The compound was tested for inhibition of Polyphenylalanine synthesis in Saccharomyces cerevisiae ribosome system at concentration of 1*10e-5 M; values are per cent of control
[5] = test system: Staphylococcus aureus; test: The compound was tested for minimum inhibitory concentration required for inhibition of microbial growth in staphylococcus aureus at the Upjohn culture 6690; type: functional; in short: as §1
[6] = test system: Pseudomonas aeruginosa; test: The compound was tested for minimum inhibitory concentration required for inhibition of microbial growth in Pseudomonas aeruginosa at the Upjohn culture 95; type: functional; in short: as §1
[7] = test system: Saccharomyces cerevisiae; test: The compound was tested for inhibition of Polyphenylalanine synthesis in Saccharomyces cerevisiae ribosome system at concentration of 1*10e-3 M; values are per cent of control
[8] = test system: Pseudomonas aeruginosa; test: The compound was tested for minimum inhibitory concentration required for inhibition of microbial growth in Pseudomonas aeruginosa at the Upjohn culture 6676; type: functional; in short: as §1
[9] = The compound was tested for minimum inhibitory concentration required for inhibition of microbial growth in Salmonella schottmuelleri; type: functional; in short: as §1
[10] = test system: Saccharomyces cerevisiae; test: The compound was tested for inhibition of Polyphenylalanine synthesis in Saccharomyces cerevisiae ribosome system at concentration of 1*10e-4 M; values are per cent of control
[11] = test system: Enterococcus faecalis; test: The compound was tested for minimum inhibitory concentration required for inhibition of microbial growth in Enterococcus faecalis at the Upjohn culture; type: functional; in short: as §1
[12] = test system: Streptococcus pyogenes; test: The compound was tested for minimum inhibitory concentration required for inhibition of microbial growth in Streptococcus pyogenes at the Upjohn culture; type: functional; in short: as §1
[13] = test system: Streptococcus pneumoniae; test: The compound was tested for minimum inhibitory concentration required for inhibition of microbial growth in Streptococcus pneumoniae at the Upjohn culture; type: functional; in short: as §1
[14] = test system: Escherichia coli; test: The compound was tested for minimum inhibitory concentration required for inhibition of microbial growth in Escherichia coli at the Upjohn culture; type: functional; in short: as §1
[15] = species on record: Rattus norvegicus; test: The compound was tested for inhibition of Puromycin reaction with hybrid antibiotics in a rat liver ribosome system concentrations of 2*10e-4 M; values are per cent of control
[16] = species on record: Rattus norvegicus; test: The compound was tested for inhibition of Puromycin reaction with hybrid antibiotics in a rat liver ribosome system concentrations at 1*10e-3 M; values are per cent of control
[17] = species on record: Rattus norvegicus; test: as above; remark: listed apart in the source
[18] = species on record: Rattus norvegicus; test: The compound was tested for inhibition of Puromycin reaction with hybrid antibiotics in a rat liver ribosome system concentrations of 2*10e-4 M; values are per cent of control; remark: listed apart in the source

| MIC [1] [µg/mL] | MIC [2] [µg/mL] | MIC [3] [µg/mL] | MIC [5] [µg/mL] | MIC [6] [µg/mL] | MIC [8] [µg/mL] | MIC [9] [µg/mL] | MIC [11] [µg/mL] | MIC [12] [µg/mL] | MIC [13] [µg/mL] | MIC [14] [µg/mL] | SMILES | level, % of control [4] [%] | level, % of control [7] [%] | level, % of control [10] [%] | level, % of control [15] [%] | level, % of control [16] [%] | level, % of control [17] [%] | level, % of control [18] [%] |
| --- | --- | --- | --- | --- | --- | --- | --- | --- | --- | --- | --- | --- | --- | --- | --- | --- | --- | --- |
| > 400 | > 400 | 50 (≈ 137 µM) | 50 (≈ 137 µM) | > 400 | > 400 | > 400 | > 400 | 6.25 (≈ 17.2 µM) | 25 (≈ 68.6 µM) | > 400 | CSC1OC(C(NC(=O)C(Cl)Cl)C(C)O)C(O)C(O)C1O (centres undefined) | 97.3 | 96.8 | 90.9 |  |  |  |  |
| > 400 | > 400 | > 400 | > 400 | > 400 | > 400 | > 400 | > 400 | > 400 | > 400 | > 400 | CSC1OC(C(NC(=O)/C=C/c2c(C)nc(O)nc2O)C(C)O)C(O)C(O)C1O (centres undefined) | 101 | 93.4 | 97.7 |  |  | 91 | 90 |
| 400 (≈ 984 µM) | > 400 | 0.78 (≈ 1.92 µM) | 0.78 (≈ 1.92 µM) | > 400 | > 400 | > 800 | 50 (≈ 123 µM) | 0.2 (≈ 0.492 µM) | 0.78 (≈ 1.92 µM) | > 400 | CCC[C@@H]1C[C@@H](C(=O)N[C@@H]([C@H]2O[C@H](SC)[C@H](O)[C@@H](O)[C@H]2O)[C@@H](C)O)N(C)C1 [LINCOMYCIN] |  |  |  |  |  |  |  |

The next lines start with the compound.

| SMILES | MIC [1] [µg/mL] | MIC [2] [µg/mL] | MIC [3] [µg/mL] | MIC [5] [µg/mL] | MIC [6] [µg/mL] | MIC [8] [µg/mL] | MIC [9] [µg/mL] | MIC [11] [µg/mL] | MIC [12] [µg/mL] | MIC [13] [µg/mL] | MIC [14] [µg/mL] | level, % of control [4] [%] | level, % of control [7] [%] | level, % of control [10] [%] | level, % of control [15] [%] | level, % of control [16] [%] | level, % of control [17] [%] | level, % of control [18] [%] |
| --- | --- | --- | --- | --- | --- | --- | --- | --- | --- | --- | --- | --- | --- | --- | --- | --- | --- | --- |
| O=C(N[C@H](CO)[C@H](O)c1ccc([N+](=O)[O-])cc1)C(Cl)Cl [CHLORAMPHENICOL] | 3.12 (≈ 9.66 µM) | 6.25 (≈ 19.3 µM) | 6.25 (≈ 19.3 µM) | 50 (≈ 155 µM) | 100 (≈ 309 µM) | 200 (≈ 619 µM) | 6.25 (≈ 19.3 µM) | 6.25 (≈ 19.3 µM) | 3.12 (≈ 9.66 µM) | 3.12 (≈ 9.66 µM) | 3.12 (≈ 9.66 µM) |  |  |  |  |  |  |  |
| CCCC1CC(C(=O)NC(CO)C(O)c2ccc([N+](=O)[O-])cc2)N(C)C1 (centres undefined) | 800 (≈ 2190 µM) | 800 (≈ 2190 µM) | 800 (≈ 2190 µM) | > 800 | > 800 |  | > 800 |  | 200 (≈ 547 µM) |  | > 800 |  |  |  |  |  |  |  |
| Cc1nc(O)nc(O)c1/C=C/C(=O)N[C@H]1[C@@H](O)[C@H](n2cnc3c(N(C)C)ncnc32)O[C@@H]1CO |  |  |  |  |  |  |  |  |  |  |  | 106 | 95.7 | 95.8 | 69 | 76 |  |  |
| CSC[S@@+]([O-])CC(CO)NC(=O)/C=C/c1c(C)[nH]c(=O)[nH]c1=O (some centres undefined) |  |  |  |  |  |  |  |  |  |  |  | 44.1 | 15.5 | 30.3 |  |  |  |  |
| Cc1nc(O)nc(O)c1/C=C/C(=O)NC(CO)C(O)c1ccc([N+](=O)[O-])cc1 (centres undefined) | > 400 | > 400 | > 400 | > 400 | > 400 | > 400 | > 400 | > 400 | 50 (≈ 128 µM) | > 400 | > 400 |  |  |  |  |  |  |  |
